Rows were chosen to be rich in hits. Some 2.1% of all compounds tested hit in one or more screens of this group.
STEP inh: inhibitors of human striatal-enriched phosphatase STEP; P54829; inhibition, % at 20 µM; AID 588621; recombinant STEP, OMFP fluorogenic substrate, fluorescence; 360,000 tested, 0.25% active;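 active means inhibition at 20 µM, scaled per plate between control wells, above about 37%, limit read from the data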;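 further: 0% = DMSO with enzyme and substrate and 100% = substrate only without enzyme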
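Also added – OMFP at 25 µM · Test system – STEP tyrosine phosphatase · Technique – FITC-channel fluorescence of OMFP product · Schedule – 20 min at room temperature, dark · Evaluation – control-normalized % inhibition with plate pattern correction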
GRK2 inh: inhibitors of human GRK2 displacing RNA aptamer; 330,000 tested, 0.59% active; P25098; AID 488847; inhibition of aptamer binding, % at 10 µM; bead flow cytometry, FAM-aptamer displacement from GRK2;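 active means inhibition of aptamer binding above 40%, roughly 3 SD of noise, on plates passing a quality check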;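 further: median bead fluorescence of bound FAM aptamer so fluorescent compounds give negative values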
SUMO1 PPI mod: SUMO1-SIM interaction modulation. 360,000 tested, 0.33% active. P63165. AID 602429. SUMO1 binding to a labelled peptide, TR-FRET, 1 h. inhibition, % at 20 µM; in the data active means inhibition above about 37%
Target sequence (P63165 whole entry, looked up): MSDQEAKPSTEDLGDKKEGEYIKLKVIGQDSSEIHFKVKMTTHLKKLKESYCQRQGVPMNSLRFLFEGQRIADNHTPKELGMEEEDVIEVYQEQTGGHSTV
Scp1 inh: blocks human Scp-1 phosphatase activity; Q9GZU7; 340,000 tested, 0.88% active; inhibition, % at 20 µM; Recombinant Scp1, phosphopeptide, malachite green phosphate absorbance;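 active means inhibition above about 50% at 20 µM, limit read from the data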;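 further: plate controls were DMSO wells with enzyme for no effect and wells lacking enzyme for full effect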
Target sequence (Q9GZU7 76-261 limits assumed): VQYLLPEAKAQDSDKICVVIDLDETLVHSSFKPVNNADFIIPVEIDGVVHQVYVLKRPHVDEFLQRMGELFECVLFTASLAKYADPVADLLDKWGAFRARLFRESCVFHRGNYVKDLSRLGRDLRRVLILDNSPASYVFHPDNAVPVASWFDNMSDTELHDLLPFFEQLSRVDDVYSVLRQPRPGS
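Times: enzyme reaction 45 min at room temperature, colour 5 min, stabilisation 30 min. Material: SCP-1 catalytic fragment, aa 76-261. Medium: Acidic Tris acetate buffer with magnesium and detergent. Signal: colorimetric free-phosphate detection, absorbance 630 nm. Read-out basis: % inhibition of SCP-1 phosphate liberation. Reagent: Phosphorylated 17-residue peptide substrate.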
DNMT1 inh: blocks human DNA methyltransferase DNMT1; P26358; DNMT1 molecular beacon, Hinp1I cleavage, fluorescence; inhibition (reported as % activation of signal), % at 10 µM; 360,000 tested, 0.83% active; AID 588458; in the data active means inhibition above about 50%
LMPTP block: LMPTP (human) inhibition; P24666; recombinant LMPTP-A, OMFP fluorogenic substrate, fluorescence intensity; inhibition, % at 20 µM; 360,000 tested, 0.22% active;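 active means compounds that cut the enzyme signal by at least half of the control window in the single-dose screen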;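 further: plate controls were DMSO wells with enzyme plus substrate for no effect and substrate without enzyme for full effect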
Target sequence (P24666 whole entry, looked up): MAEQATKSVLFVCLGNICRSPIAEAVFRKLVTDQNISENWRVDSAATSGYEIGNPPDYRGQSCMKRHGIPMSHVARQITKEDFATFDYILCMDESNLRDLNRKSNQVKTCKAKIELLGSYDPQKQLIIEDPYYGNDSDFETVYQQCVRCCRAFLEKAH
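Buffer or medium: Bis-Tris pH 6.0, DTT, detergent; Assay system: LMPTP-A enzyme; Quantity: 0.625 nM enzyme; Detection: endpoint fluorescence intensity; Times: 50 min dark incubation at room temperature; Controls: substrate-only low control, DMSO enzyme-plus-substrate high control; Doses: single 20 µM dose; Read-out: percent inhibition versus substrate-only and uninhibited controls; Reagent: 400 µM OMFP.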
Scp-1 conf: Scp-1 (human) inhibition, single-dose confirmed | shares compounds with Scp1 inh | AID 540281 | inhibition, % at 20 µM | 2,500 tested, 61% active | recombinant SCP-1 catalytic domain, phosphate release, malachite green absorbance;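 further: plate controls were DMSO with enzyme for no effect and buffer wells lacking enzyme for full effect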
Scp-1 MG ctr: interferes with malachite green readout, flagging false Scp-1 hits; Colorimetric interference counterscreen, malachite green absorbance 630 nm; 2,500 tested, under 10 active; shares compounds with Scp1 inh; AID 540313; apparent inhibition (interference), % at 20 µM;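 further: compounds added after enzyme reaction finished so only phosphate colour detection is probed; plate controls were DMSO wells with completed Scp-1 reaction for no effect and substrate wells lacking enzyme for full effect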
Scp-1 Tm shift: Scp-1 (human) binding by thermal shift; shares compounds with Scp1 inh; thermal shift relative to vanadate control, % at 40 µM; Recombinant SCP1, Sypro Orange thermal shift Tm; 1,500 tested, 25% active;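 active means substances whose mean melting-temperature shift, as a percentage of the reference inhibitor's shift, reaches about 5.3%, limit read from the data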;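 further: 0% = Tm of DMSO wells and 100% = Tm with sodium orthovanadate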
The depositor's hits bear a star; x = no result shown.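 How the source made its calls, unless noted: active means inhibition of at least 30% at 20 µM; inactive means the rest.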

SMILES	STEP inh	GRK2 inh	SUMO1 PPI mod	Scp1 inh	DNMT1 inh	LMPTP block	Scp-1 conf	Scp-1 MG ctr	others
COc1cccc(CNC(=O)c2ccc(CS(=O)c3ccccc3)o2)c1 (stereo not drawn)	0	1	-4	-10	0	0	x	x
CC(C)(C)NC(=O)C1c2ccccc2OCC(=O)N1CC(F)(F)F (stereo not drawn)	x	x	0	x	x	-1	x	x
CC(=O)c1ccc(OCCOc2ccc([N+](=O)[O-])cc2)cc1	0	0	-20	-10	2	0	x	x
CC12CCC(O)CC1=CCC1C2CCC2(C)C1CCC21CCC(=O)O1 (stereo not drawn)	-3	3	-2	-8	0	0	x	x
NNC(=O)c1ccc(N2CCCCCC2)c([N+](=O)[O-])c1	1	3	-29	-5	1	1	x	x
O=c1[nH][nH]c2c1[C@H](c1ccc(Cl)cc1)O[C@H](C1CCCCC1)C2	x	x	4	x	x	-1	x	x
Cc1cccc(OCC(=O)Nc2ccncc2)c1C	-3	2	-2	53*	2	-2	-21	-16
COc1cc(Cn2c(=O)c3c(OC)c(C)cnc3n(C)c2=O)cc(OC)c1	-2	0	1	-2	-3	0	x	x
C/C=C\C(=O)Nc1cccc(C2=NOC3(C2)C[C@H](C(N)=O)N(C(=O)[C@H]2CCC(=O)N2)C3)c1 (stereo partly drawn)	x	1	x	-5	x	x	x	x
O=C1/C(=C\c2ccco2)SC(=S)N1c1ccccc1	0	9	-6	-7	0	1	x	x
Cc1nc(SCC(=O)Nc2c(C)nn(C)c2C)c2cnn(-c3ccccc3)c2n1	-1	1	3	-10	-2	-1	x	x
CCCCNC(=O)COC(=O)c1c2c(nc3ccccc13)CCC2	8	8	2	62*	44	4	46*	-7	Scp-1 Tm shift=8.4*
COC(=O)c1sccc1NC(=O)CSc1ccccc1N	-1	2	7	58*	0	0	-22	-19
COc1cc(C(=O)N/N=C/c2sc(=O)n(-c3ccccc3)c2Cl)cc(OC)c1OC	5	0	1	50*	1	0	-21	-17
Cc1cccc(NC(=O)c2ccc(S(=O)(=O)N3CC(C)OC(C)C3)cc2)n1 (stereo not drawn)	0	0	2	-1	2	0	x	x
O=C(CSc1n[nH]c(-c2ccncc2)n1)Nc1ccc(Cl)c(Cl)c1	-6	1	11	52*	-2	-2	-15	-14
CN(CCN1CCOCC1)Cc1nc(-c2ccc(Cl)cc2)no1	-5	0	0	-4	0	1	x	x
Cc1cc(C(C)(C)C)cc(C)c1C[n+]1ccc2ccccc2c1	1	2	-13	-7	1	-1	x	x
OCCCN=c1cc(-c2ccccc2)oc2ccc(Cl)cc12	0	0	-25	3	20	2	x	x
COc1ccc(OC)c(Cc2nnc(CCC(=O)N3CCN(C4CCCC4)CC3)o2)c1	-1	0	-3	-4	2	0	x	x
Cc1cccc(NC(=O)CN2C(=O)S/C(=C\c3ccc(-c4cccc(C(=O)O)c4C)o3)C2=O)c1	x	0	x	78*	x	x	81*	-8	Scp-1 Tm shift=8.1*
COc1ccc2c(c1)c(=O)oc1c(C)c(OC(C)C(=O)N[C@@H](Cc3c[nH]c4ccc(O)cc34)C(=O)O)ccc12 (stereo partly drawn)	-1	1	27	58*	12	3	43*	-23	Scp-1 Tm shift=9.6*
Cc1cccc(C)c1OCC(=O)NNC(=S)NC(=O)C1CC1	0	0	5	-11	1	0	x	x
